From ChEMBL document CHEMBL1759944, “Structure-activity relationship of 2,4,5-trioxoimidazolidines as inhibitors of thymidine phosphorylase” (Eur J Med Chem, 2011)
Counter-ions that a name gives are not always drawn.

What follows are molecules tested against Thymidine phosphorylase (Escherichia coli K-12, UniProt P07650) (assay: Inhibition of Escherichia coli Thymidine phosphorylase by spectrophotometry). Settings: not given; call rule not given here.
In short: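 E. coli TP (0.22 units) added to start a 1 ml reaction containing […] and inhibitor in 0.1 M potassium phosphate, pH 7.4. Loss of thymidine absorbance followed at 265 nm, 25 °C, in a thermostatted cuvette. IC50 obtained from inhibition curves by enzyme kinetics analysis.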

Sequence of Thymidine phosphorylase (P07650 whole entry): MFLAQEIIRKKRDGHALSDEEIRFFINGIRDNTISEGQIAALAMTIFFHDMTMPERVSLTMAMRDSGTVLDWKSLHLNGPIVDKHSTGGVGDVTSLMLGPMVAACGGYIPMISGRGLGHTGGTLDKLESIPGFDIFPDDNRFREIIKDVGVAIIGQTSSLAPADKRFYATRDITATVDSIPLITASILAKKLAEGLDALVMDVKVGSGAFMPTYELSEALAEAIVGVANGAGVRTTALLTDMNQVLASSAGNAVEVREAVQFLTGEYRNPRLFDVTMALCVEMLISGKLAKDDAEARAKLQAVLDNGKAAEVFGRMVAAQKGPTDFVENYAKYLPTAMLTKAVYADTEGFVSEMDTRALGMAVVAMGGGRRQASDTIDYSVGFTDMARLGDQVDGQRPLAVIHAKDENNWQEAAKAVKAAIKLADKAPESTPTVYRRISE

Q: Which IC50 does the source give for `O=C(O)CN1C(=O)C(=O)N(Cc2cccc(Cl)c2)C1=O` here?
A: Its IC50 is “Active”.

Same assay, conditions: read-out: IC50

Q: `O=C1NC(=O)N(CCc2ccccc2)C1=O` was tested. Which IC50 did it give?
A: Its IC50 is 103 µM.

Q: How did the IC50 turn out when `CCOC(=O)CN1C(=O)C(=O)N(Cc2cccc(Cl)c2)C1=O` was run?
A: Its IC50 is 292 µM.

Q: `O=C(O)CN1C(=O)C(=O)N(CCc2ccccc2)C1=O` was tested. Which IC50 did it give?
A: The IC50 was 85 µM.

Q: With `NC(=O)CCN1C(=O)C(=O)N(Cc2cccc(Cl)c2)C1=O` as the molecule, how does the IC50 read?
A: The IC50 was 66 µM.

Q: `CCOC(=O)CN1C(=O)C(=O)N(CCc2ccccc2)C1=O` was tested. Which IC50 did it give?
A: The IC50 was 357 µM.

Q: With `NC(=O)CCN1C(=O)C(=O)N(Cc2ccccc2)C1=O` as the molecule, how does the IC50 read?
A: The IC50 was 106 µM.

Q: `N=C1CCCN1Cc1[nH]c(=O)[nH]c(=O)c1Cl` [TIPIRACIL HYDROCHLORIDE] was tested. Which IC50 did it give?
A: The IC50 was 0.036 µM.

Q: How did the IC50 turn out when `CCOC(=O)CN1C(=O)C(=O)N(Cc2ccccc2)C1=O` was run?
A: The IC50 was 342 µM.

Q: `Cc1ccccc1CN1C(=O)NC(=O)C1=O` was tested. Which IC50 did it give?
A: Its IC50 is 128 µM.

Q: With `O=C(O)CN1C(=O)C(=O)N(Cc2ccccc2)C1=O` as the molecule, how does the IC50 read?
A: The IC50 was 264 µM.

Q: How did the IC50 turn out when `O=C1NC(=O)N(Cc2ccccc2)C1=O` was run?
A: The IC50 was 115 µM.

Q: Which IC50 does the source give for `NC(=O)CCN1C(=O)C(=O)N(CCc2ccccc2)C1=O` here?
A: The IC50 was 40 µM.

Q: How did the IC50 turn out when `O=C1NC(=O)N(Cc2cccc(Cl)c2)C1=O` was run?
A: Its IC50 is 117 µM.

Q: For `CCOC(=O)CN1C(=O)C(=O)N(Cc2ccccc2C)C1=O`, which IC50 is on record?
A: Its IC50 is 303 µM.

Q: How did the IC50 turn out when `Cc1ccccc1CN1C(=O)C(=O)N(CC(=O)O)C1=O` was run?
A: Its IC50 is 236 µM.

Q: `Cc1ccccc1CN1C(=O)C(=O)N(CCC(N)=O)C1=O` was tested. Which IC50 did it give?
A: Its IC50 is 88 µM.
